This note sets out measurements from the RNAGym collection of RNA variant scans (doi:10.1126/science.aae0568).

Fewer inactive variants are shown than the library holds. Bounds are passed on as bounds.

B1: tRNA (parent)
chain: GUUCCGUUGGCGUAAUGGUAACGCGUCUCCCUCCUAAGGAGAAGACUGCGGGUUCGAGUCCCGUACGGAACG

In this data set the parent is B1. Nature of the data set: yeast fitness relative to wild type (ratio to wild type); higher = fitter; tRNA-Arg(CCU), competitive growth, 37 C, YPD. An outline of the steps:
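A pool of Saccharomyces cerevisiae strains, each with a tRNA-Arg(CCU) gene variant at the native genomic locus, was competed in YPD at 37°C for 24 hours across six parallel replicates. The variants had been chemically synthesised at a 3% per-site mutation rate over 69 sites, and gene amplicons before and after competition were read by 100-nucleotide paired-end sequencing. Darwinian fitness relative to wild type rested on changes in genotype frequencies. Genotypes required ≥ 100 starting reads, and estimates < 0.5 were set to 0.5.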
As for A36C A40C, the yeast fitness is 0.572.

In the case of C5G G44C C49U U59G, the yeast fitness was not above 0.5.

Regarding G12A G44C C46G, the yeast fitness was determined as 0.61.

As for A14G A37C, the yeast fitness is 0.73.

For the variant C5U C11U G25A A37G C60G, the yeast fitness is not above 0.5.

A42U C62G: the yeast fitness was determined as 0.596.

Turning to C49G A70U, the yeast fitness was found to be 0.872.

With U2A C11G U19C, the yeast fitness was not above 0.5.

U2A C29A: the yeast fitness was determined as 0.625.

For A36C G38C A45G, the yeast fitness was determined as 0.585.

With U7A G9C A40C C62A, the yeast fitness was not above 0.5.

On to G17C C24G C34U, for which the yeast fitness was 0.527.

As for U2G C29A A40U, the yeast fitness is not above 0.5.

On to A20G U35C G63A A70U, for which the yeast fitness is not above 0.5.

With C5G A20G G58C, the yeast fitness was determined as 0.648.

As for C5G C30A C31A C49U C55G, the yeast fitness was determined as 0.544.

As for C31A G38C G44A A65G, the yeast fitness stood at 0.534.

Regarding U2C U35A C60A, the yeast fitness was not above 0.5.

Take C5U A40U A42G A57C: the yeast fitness is not above 0.5.

Turning to G17A A65U, the yeast fitness is 0.805.

U28C C33U A45U: the yeast fitness was 0.578.

With C4G U13A C30G, the yeast fitness was not above 0.5.

For U3G C62U A70U, the yeast fitness stood at 0.551.

Take U35G A45U: the yeast fitness came to 0.589.

With U2A G9A U13A C24A, the yeast fitness is not above 0.5.

On to C22A G50C A70G, for which the yeast fitness was not above 0.5.

Take C46U G63A A69C: the yeast fitness was 0.833.

As to C24G G44C G68U, the yeast fitness turned out to be 0.663.

Take C5U G48A: the yeast fitness was 0.891.

In the case of G18C C66U, the yeast fitness was determined as 0.59.

Regarding G48C G63C, the yeast fitness worked out at 0.705.

In the case of U8C C11U A21G, the yeast fitness came out at 0.7.

Consider A15G C30A A65C, for which the yeast fitness was found to be 0.609.

On to G38A C62A, for which the yeast fitness is 0.742.

With U26G A42C U47C, the yeast fitness came to 0.816.

For the variant C11G C24U C34A A37C C55G, the yeast fitness was 0.526.

For the variant U26G C27U, the yeast fitness is 0.801.

Take C4U A20U C46A: the yeast fitness came out at 1.02.

With G25C C27G, the yeast fitness amounted to 0.553.

As to U3A C4A A21U G56C G58A, the yeast fitness was not above 0.5.

With G17C C24A, the yeast fitness was 0.56.

As for C5G C46U A57C, the yeast fitness is 0.552.

For the variant U3G C22U A57G C60A, the yeast fitness was not above 0.5.

Regarding U2G C62G C66U, the yeast fitness is not above 0.5.

For the variant C22G C62U, the yeast fitness came to 0.879.

On to U7A C46G A70U, for which the yeast fitness amounted to 0.642.

As for U2G C4U A36G A45U, the yeast fitness was found to be 0.537.

G12A U13C C27G C31U C34A: the yeast fitness was not above 0.5.

For the variant U8C C27U A42U, the yeast fitness was found to be 0.552.

Take U2G U19G: the yeast fitness came to 1.24.

Take C27U C49G A69U: the yeast fitness turned out to be 0.542.

Regarding A20G C30G G38A, the yeast fitness was not above 0.5.

As for C5A G39A C60U C62A, the yeast fitness came to 0.557.

As for G23C A43U, the yeast fitness worked out at 0.733.

In the case of U2C G23A G38A G56C C61U G67A, the yeast fitness is not above 0.5.

Turning to U8A A20G C33A A57G, the yeast fitness was not above 0.5.

As to G44A C61G, the yeast fitness stood at 0.597.

On to A21U C30G U32C, for which the yeast fitness is not above 0.5.

Regarding C33G G52A U64C C66U G67A, the yeast fitness is not above 0.5.

With G56A G63A, the yeast fitness was found to be 0.726.

Regarding G58C C66G, the yeast fitness stood at 0.711.

Turning to C5U G38C G39C A40G G44A C46G G52A, the yeast fitness is not above 0.5.

Turning to C5A C55U A65G, the yeast fitness is 0.583.

As to G23C C49G, the yeast fitness worked out at 0.563.

On to G17A A21C, for which the yeast fitness turned out to be 0.67.

On to U13A U28A C30G C46U G56C, for which the yeast fitness is not above 0.5.

Take C4A C24U A65C: the yeast fitness was found to be 0.65.

Take U16A C30G C34G A42U C66U: the yeast fitness is not above 0.5.

With G9A A21C G25C U64A G67A, the yeast fitness is not above 0.5.

With C4A G25A C29A A37G G50C C60G G63A, the yeast fitness was not above 0.5.

On to C4U G25C G68A, for which the yeast fitness is 0.976.

As to C11U A14U U28A C33U, the yeast fitness was 0.535.

As to C4U A57G, the yeast fitness worked out at 0.872.

With C4U A57C, the yeast fitness was found to be 0.709.

On to G12C A20C C27G A45G C66A, for which the yeast fitness was not above 0.5.

On to C31U G39C A40U, for which the yeast fitness came to 0.838.

As for C4A G6C C55U, the yeast fitness is not above 0.5.

Consider G10A C27A C34U A57G, for which the yeast fitness is not above 0.5.

G10C G18A C27G G63C: the yeast fitness was not above 0.5.

C4A C11G U19G: the yeast fitness was not above 0.5.

In the case of C11U A20C C22G A65G A70C, the yeast fitness is not above 0.5.

As to G23C C29A C66U, the yeast fitness was not above 0.5.

For A43C G52A A69U, the yeast fitness is 0.508.

As to C27G C30G C49U C62U G67A, the yeast fitness was not above 0.5.

G10C C22A G56C A65G: the yeast fitness is not above 0.5.

As for G44A C46A, the yeast fitness turned out to be 0.835.

For U19C U32A G67A, the yeast fitness turned out to be 0.65.

Take C11U C29U C61U U64C: the yeast fitness was not above 0.5.

As for C4U A20U C27G C30G U32C A43G A65C G68C, the yeast fitness was not above 0.5.

Consider A14C C33U, for which the yeast fitness amounted to 0.64.

G18C A40C C49G G63A: the yeast fitness came to 0.553.

As to C5G C11G, the yeast fitness was 0.614.

For the variant G12C C22U U54C C61U G68A, the yeast fitness is not above 0.5.

For the variant G10C C22G C33U A36C A40U, the yeast fitness was not above 0.5.

Turning to G56A C66G, the yeast fitness amounted to 0.689.

Consider C11U C24G C27G A36U G38C C60G C66A, for which the yeast fitness was not above 0.5.

On to U2G U26C G56A, for which the yeast fitness stood at 0.547.

Take U26C C30G C34A C62U: the yeast fitness is not above 0.5.

C24U A36G G63C: the yeast fitness was not above 0.5.

Take U8G A21U G56A: the yeast fitness is not above 0.5.

With A43G G51C U54A A57C, the yeast fitness was not above 0.5.

With C49G G50C A65U, the yeast fitness came out at 0.544.

For the variant C22G C24U G50C, the yeast fitness is not above 0.5.

U8A C24A C30U C31U G48C: the yeast fitness was 0.58.

In the case of U28C G44A A57G, the yeast fitness stood at 0.578.

Regarding U7C A14G G17A A69U, the yeast fitness amounted to 0.553.

Turning to C4U U8A U16C A20U C29U A45C, the yeast fitness was not above 0.5.

On to U26C C27G A40C, for which the yeast fitness was not above 0.5.

Take U13A C62U: the yeast fitness was 1.05.

For the variant A14C U32G A45G U64C, the yeast fitness is not above 0.5.

Consider G48C U59C, for which the yeast fitness was 0.929.

In the case of U13G C31A U54C A57U, the yeast fitness is not above 0.5.

As for U13C C31G A40C A42G G51A, the yeast fitness was 0.578.

As to G6A U64A, the yeast fitness turned out to be 0.71.

With C30G A69C, the yeast fitness was found to be 0.687.

Consider C4U U8A U32G U35A C62U, for which the yeast fitness amounted to 0.707.

Consider A14G A20C G67C, for which the yeast fitness was determined as 0.534.

As for C4G C29G A36C A37U G38A A40C A45G G51A, the yeast fitness was not above 0.5.

For the variant U3A C5A G6C A15G U16A G67U, the yeast fitness is not above 0.5.

Regarding A15G U53A C55A U64G, the yeast fitness turned out to be 0.571.

For the variant U16C U32C G39C, the yeast fitness is not above 0.5.

Consider C24G C27U C33U G50C A69U, for which the yeast fitness was not above 0.5.

For the variant C5U A15G G58C G68A, the yeast fitness came to 0.51.

In the case of G9A C11U C29G, the yeast fitness is 0.609.

Regarding G12A A42U C61G, the yeast fitness was 0.505.

As to G23C G39C A42U G52U U53A, the yeast fitness was not above 0.5.

As for C22U U32A C46G G52C C62U, the yeast fitness is not above 0.5.

Consider G10A C27G G63C, for which the yeast fitness was not above 0.5.

Take C24U G68C: the yeast fitness came out at 0.823.

In the case of C11A C22U U26G A40U G48C, the yeast fitness turned out to be 0.537.

G18A C30A U32A U35G G67A: the yeast fitness was not above 0.5.

On to U3A G12A U19A U64C, for which the yeast fitness is not above 0.5.

In the case of U3C U7A A42C C49U C55U, the yeast fitness is not above 0.5.

Turning to U7C A14C G63C, the yeast fitness is 0.573.

With U26A C30G A37C U59A, the yeast fitness was not above 0.5.

For the variant U2G U7C C55U C62G C66A, the yeast fitness is not above 0.5.

With A20G G51C G67A, the yeast fitness came out at 0.534.

As to G56C A65U, the yeast fitness stood at 0.714.

On to C5U C11U A36U C62A, for which the yeast fitness was not above 0.5.

With C4A C33G A45G, the yeast fitness is not above 0.5.

On to C29U C31A A40C G52A C61A, for which the yeast fitness is not above 0.5.

Take C31A A37C: the yeast fitness was determined as 0.665.

For the variant U53A C62U A69U, the yeast fitness was not above 0.5.

Regarding U26C C27G A40C C66U, the yeast fitness was not above 0.5.

As for A21U C24U U26A A43U, the yeast fitness worked out at 0.668.

In the case of A21G U32G, the yeast fitness was determined as 0.576.

As to U3A U19A G58C, the yeast fitness was 0.675.

For the variant U13G A40G U47C A69U, the yeast fitness is 0.653.

On to A15G A37C G48C, for which the yeast fitness was not above 0.5.

With C29G C49G G56A, the yeast fitness is not above 0.5.

As for U28A C30U A69C, the yeast fitness worked out at 0.57.

As for C31A A36C, the yeast fitness came out at 0.558.

In the case of A20U C46U A69G, the yeast fitness was 0.893.

Take A57U A65U G67A G68C: the yeast fitness was not above 0.5.

Consider G6A G18C C61G, for which the yeast fitness stood at 0.563.

For C4U G38C, the yeast fitness amounted to 0.825.

As for C5A C27G C33A A40U G48C U54A, the yeast fitness was found to be 0.506.

As for U2C C31G C55G, the yeast fitness worked out at 0.569.

Consider U8G C62G, for which the yeast fitness was determined as 0.533.

U13A C24A A45C: the yeast fitness is not above 0.5.

C11U U19G C27U C29G: the yeast fitness is not above 0.5.

Regarding U16C C22G C66U, the yeast fitness is 0.721.

With A15G C27A A43G, the yeast fitness is not above 0.5.

For the variant U28G A57C, the yeast fitness was determined as 0.587.

For C5U G17A A40U A42C C49A, the yeast fitness is 0.684.

Regarding C4G A21G C34U G44C C55G, the yeast fitness was not above 0.5.

As to G10A A14U A20G U26G C31G C34G A42U A43C G50C A70C, the yeast fitness is not above 0.5.
